Experimental data taken from ChEMBL document CHEMBL1133588 (J Med Chem, 2000).

Tests used:
Assay type in all cases: tissue-based
[1] = target: T1, Muscarinic acetylcholine receptor M1 (Rattus norvegicus, UniProt P08482); experiment: Binding affinity at Muscarinic acetylcholine receptor M1 in Rat brain homogenate by [3H]pirenzepine displacement.
T1 sequence (P08482 whole entry): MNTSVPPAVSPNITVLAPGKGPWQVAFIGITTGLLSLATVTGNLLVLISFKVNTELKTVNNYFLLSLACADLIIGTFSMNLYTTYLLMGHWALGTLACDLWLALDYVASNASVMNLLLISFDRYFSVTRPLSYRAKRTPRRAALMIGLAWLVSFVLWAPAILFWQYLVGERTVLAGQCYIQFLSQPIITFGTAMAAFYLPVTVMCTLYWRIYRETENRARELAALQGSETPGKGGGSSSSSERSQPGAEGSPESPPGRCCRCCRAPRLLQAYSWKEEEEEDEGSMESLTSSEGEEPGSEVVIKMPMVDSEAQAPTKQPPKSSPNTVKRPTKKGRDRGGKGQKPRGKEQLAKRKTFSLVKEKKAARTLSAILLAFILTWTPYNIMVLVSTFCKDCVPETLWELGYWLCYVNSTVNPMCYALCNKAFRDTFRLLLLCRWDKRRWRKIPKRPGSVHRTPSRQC

[2] = target: T1, Muscarinic acetylcholine receptor M1; experiment: Compound is tested for displacement of [3H]pirenzepine at […] in Rat brain homogenate.
Procedure, shortened: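 Whole rat brain minus cerebellum, homogenised in 10 mM Tris-HCl/320 mM sucrose pH 7.4; 10000g pellet. Binding in 10 mM Tris-HCl with 5 mM MgCl2, […], [3H]pirenzepine 3 nM final, 1 h at 37 °C. Competitor 0.01 nM–100 µM. Filtration through PEI-soaked GF/B filters. At least three experiments in triplicate; Ki from nonlinear curve fitting.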

[3] = target: Sodium-dependent dopamine transporter (Rattus norvegicus, UniProt P23977); experiment: Displacement of [3H]WIN-35428 from the dopamine transporter in rat caudate putamen
Procedure, shortened: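 Male Sprague-Dawley rat caudate putamen, fresh washed membranes in Krebs-HEPES pH 7.4, 0.5% w/v. Filtration on BSA-soaked GF/B filters. Three experiments in triplicate; Ki from nonlinear least-squares fitting of pooled replicates.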

Sodium-dependent dopamine transporter, sequence (P23977 whole entry): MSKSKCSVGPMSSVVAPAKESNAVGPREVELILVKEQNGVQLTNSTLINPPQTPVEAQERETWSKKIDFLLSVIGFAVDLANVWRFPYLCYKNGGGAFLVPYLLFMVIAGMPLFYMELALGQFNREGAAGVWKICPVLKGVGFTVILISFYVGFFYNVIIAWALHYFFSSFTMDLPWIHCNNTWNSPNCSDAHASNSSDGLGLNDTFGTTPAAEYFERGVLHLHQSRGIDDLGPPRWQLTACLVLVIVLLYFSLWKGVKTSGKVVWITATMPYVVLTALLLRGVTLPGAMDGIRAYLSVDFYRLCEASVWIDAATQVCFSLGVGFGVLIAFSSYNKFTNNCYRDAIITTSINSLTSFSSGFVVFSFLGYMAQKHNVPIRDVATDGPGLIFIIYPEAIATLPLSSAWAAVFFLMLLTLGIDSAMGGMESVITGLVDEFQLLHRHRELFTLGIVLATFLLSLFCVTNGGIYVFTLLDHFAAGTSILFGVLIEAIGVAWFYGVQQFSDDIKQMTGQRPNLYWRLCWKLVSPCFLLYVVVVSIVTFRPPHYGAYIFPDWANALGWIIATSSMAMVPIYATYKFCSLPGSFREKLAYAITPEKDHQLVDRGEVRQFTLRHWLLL

Row | SMILES | Ki [1] [µM] | Ki [2] [µM] | Ki [3] [µM]
1 | CCCCN1C2CCC1CC(OC(c1ccc(F)cc1)c1ccc(F)cc1)C2 (stereo not given) | 0.399 | – | –
2 | Fc1ccc(CCCN2C3CCC2CC(OC(c2ccc(F)cc2)c2ccc(F)cc2)C3)cc1 (stereo not given) | – | 0.686 | –
3 | Fc1ccc(CN2C3CCC2CC(OC(c2ccc(F)cc2)c2ccc(F)cc2)C3)cc1 (stereo not given) | – | 1.54 | –
4 | Fc1ccc(C(OC2CC3CCC(C2)N3)c2ccc(F)cc2)cc1 (stereo not given) | 0.203 | – | –
5 | Fc1ccc(C(OC2CC3CCC(C2)N3Cc2cccc3ccccc23)c2ccc(F)cc2)cc1 (stereo not given) | 1.79 | – | 0.367
6 | Fc1ccc(C(OC2CC3CCC(C2)N3CCCc2ccccc2)c2ccc(F)cc2)cc1 (stereo not given) | – | 0.312 | –
7 | Fc1ccc(C(OC2CC3CCC(C2)N3Cc2ccccc2)c2ccc(F)cc2)cc1 (stereo not given) | – | 1.03 | –
8 | C=CCCN1C2CCC1CC(OC(c1ccc(F)cc1)c1ccc(F)cc1)C2 (stereo not given) | 0.278 | – | 0.0319
9 | O=[N+]([O-])c1ccc(-c2ccc(COCCN3C4CCC3CC(OC(c3ccc(F)cc3)c3ccc(F)cc3)C4)cc2)cc1 (stereo not given) | – | 0.46 | –
10 | CC[C@H](CN1C2CCC1CC(OC(c1ccc(F)cc1)c1ccc(F)cc1)C2)c1ccccc1 (stereo not given in full) | 2.36 | – | 0.228
11 | C[C@@H](CN1C2CCC1CC(OC(c1ccc(F)cc1)c1ccc(F)cc1)C2)c1ccccc1 (stereo not given in full) | 0.392 | – | 0.477
12 | CC[C@@H](CN1C2CCC1CC(OC(c1ccc(F)cc1)c1ccc(F)cc1)C2)c1ccccc1 (stereo not given in full) | 1.44 | – | 0.4
13 | C[C@H](CN1C2CCC1CC(OC(c1ccc(F)cc1)c1ccc(F)cc1)C2)c1ccccc1 (stereo not given in full) | 1.9 | – | 0.301
14 | Fc1ccc(C(OC2CC3CCC(C2)N3Cc2ccc(Cl)c(Cl)c2)c2ccc(F)cc2)cc1 (stereo not given) | 3.88 | – | 0.392
15 | CC(C)[C@H](N)CN1C2CCC1CC(OC(c1ccc(F)cc1)c1ccc(F)cc1)C2 (stereo not given in full) | 4.02 | – | 0.0295
16 | Fc1ccc(C(OC2CC3CCC(C2)N3C/C=C/c2ccccc2)c2ccc(F)cc2)cc1 (stereo not given) | – | 0.401 | 0.0864
17 | Nc1ccc(CCCCN2[C@@H]3CC[C@H]2C[C@@H](OC(c2ccc(F)cc2)c2ccc(F)cc2)C3)cc1 | 0.134 | – | –
18 | O=[N+]([O-])c1ccc(CCCCN2[C@@H]3CC[C@H]2C[C@@H](OC(c2ccc(F)cc2)c2ccc(F)cc2)C3)cc1 | 0.299 | – | –
19 | NCCN1[C@@H]2CC[C@H]1C[C@@H](OC(c1ccc(F)cc1)c1ccc(F)cc1)C2 | 1.25 | – | 0.0139
20 | Fc1ccc(C(O[C@H]2C[C@H]3CC[C@@H](C2)N3CCc2c[nH]c3ccccc23)c2ccc(F)cc2)cc1 | – | 3.28 | 0.0446
21 | C=CCN1C2CCC1CC(OC(c1ccc(F)cc1)c1ccc(F)cc1)C2 (stereo not given) | 0.177 | – | –
22 | CC(C)[C@@H](N)CN1C2CCC1CC(OC(c1ccc(F)cc1)c1ccc(F)cc1)C2 (stereo not given in full) | 2.18 | – | 0.0564
23 | Fc1ccc(C(OC2CC3CCC(C2)N3CC2CC2)c2ccc(F)cc2)cc1 (stereo not given) | – | 0.257 | –
